The target in assay [1] is T1, Vitamin D3 receptor (Rattus norvegicus) (UniProt P13053).
T1 sequence (whole entry): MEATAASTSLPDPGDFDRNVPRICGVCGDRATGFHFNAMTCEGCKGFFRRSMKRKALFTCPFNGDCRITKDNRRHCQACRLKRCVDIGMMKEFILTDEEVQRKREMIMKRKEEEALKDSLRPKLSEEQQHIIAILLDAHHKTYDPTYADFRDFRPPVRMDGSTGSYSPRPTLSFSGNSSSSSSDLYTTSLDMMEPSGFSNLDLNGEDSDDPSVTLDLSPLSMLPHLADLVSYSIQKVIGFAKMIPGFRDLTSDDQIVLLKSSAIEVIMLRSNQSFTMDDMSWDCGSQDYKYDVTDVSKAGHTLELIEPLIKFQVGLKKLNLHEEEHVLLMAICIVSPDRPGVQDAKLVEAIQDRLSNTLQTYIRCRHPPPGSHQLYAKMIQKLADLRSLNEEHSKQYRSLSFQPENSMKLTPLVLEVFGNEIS
Put plainly: Induction of vitamin D mediated transactivation in rat ROS17/2.8 cell luciferase assay. It is filed as functional. The procedure, abridged: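 ROS 17/2.8 cells stably carrying a 24-hydroxylase promoter-luciferase reporter were dosed over a concentration range. Luciferase was measured by luminometer 16 h later.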

Assay [2] relates to Rattus norvegicus. Put plainly: Calcium mobilization in vitamin D deficient ip dosed Sprague-Dawley rat bone. Type of assay: functional, organism-based. The method in brief:
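Rats depleted of vitamin D and kept on 0.02% Ca diet; four consecutive daily ip doses in 0.1 mL 1,2-propanediol/ethanol (95:5). Serum drawn 24 h after last dose; calcium by atomic absorption with 0.1% lanthanum chloride; rise in serum calcium taken as bone calcium mobilization.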
In general terms: Calcium flux is commonly read through the fluorescence of an indicator in the cells.

Assay [3] deals with Rattus norvegicus. Put plainly: Calcium mobilization in vitamin D deficient ip dosed Sprague-Dawley rat.
For assay [4], the target named is T2, Vitamin D3 receptor (Homo sapiens) (UniProt P11473).
T2 sequence (whole entry): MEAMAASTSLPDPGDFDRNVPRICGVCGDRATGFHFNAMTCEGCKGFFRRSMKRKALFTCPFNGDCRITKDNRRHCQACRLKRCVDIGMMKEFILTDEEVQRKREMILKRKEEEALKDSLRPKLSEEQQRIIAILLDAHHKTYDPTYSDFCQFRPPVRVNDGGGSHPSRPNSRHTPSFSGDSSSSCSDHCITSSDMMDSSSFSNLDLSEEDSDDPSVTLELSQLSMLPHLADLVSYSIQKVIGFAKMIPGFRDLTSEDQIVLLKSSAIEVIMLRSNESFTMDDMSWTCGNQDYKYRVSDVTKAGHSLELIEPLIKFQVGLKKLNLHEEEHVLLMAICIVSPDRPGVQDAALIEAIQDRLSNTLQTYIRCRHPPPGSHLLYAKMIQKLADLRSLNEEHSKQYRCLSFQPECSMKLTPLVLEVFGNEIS
Put plainly: Induction of differentiation of human HL60 promyelocytes to monocytes. Type of assay: functional.

Another assay has as its system Mus musculus. Put plainly: Increase of calcium level in po dosed CD1 mouse serum. Type of assay: functional, organism-based. The method in brief: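 Female CD-1 mice, 6-7 weeks, on 0.47% Ca diet, acclimated 5-7 days. Single gastric gavage dose formulated in Neobee oil with 5% ethanol at 4 mL/kg. Serum calcium measured by atomic absorption at several timepoints after dosing, including day 3.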

Where “and” joins values, the source holds several entries; their conditions need not be identical. Equal values may be shown once. Calls of active or inactive are those of the source. The calls are words filed in the database; no cut-off is given here.

With `C[C@@H](CCCC(C)(C)O)C1CCC2/C(=C/C=C3C[C@@H](O)C(=CCCO)[C@H](O)C3)CCC[C@@]21C` (stereo partly drawn), the ED50 in assay [1] was 0.0065 nM. For the same compound, the result with Rattus norvegicus [2] and in the assay with Rattus norvegicus [3] was Active.

Take `COCOCCC=C1[C@H](O)CC(=C/C=C2\CCC[C@@]3(C)C2CCC3[C@H](C)CCCC(C)(C)O)C[C@H]1O` (stereo partly drawn): the ED50 in assay [1] is 3.8 nM; in assay [4], 4.7 nM. Further, the result in the assay with Mus musculus, in the assay on Rattus norvegicus [2] and in the assay with Rattus norvegicus [3] was Active.

For the compound `C[C@H](CCCC(C)(C)O)C1CCC2/C(=C/C=C3C[C@@H](O)C(=CCCO)[C@H](O)C3)CCC[C@@]21C` (stereo partly drawn), the ED50 in assay [1] is 0.042 nM; in assay [4] it was 3 nM and 1.3 nM. The result in the assay with Mus musculus, in the assay with Rattus norvegicus [2] and with Rattus norvegicus [3] was Active.

The record behind these values is ChEMBL document CHEMBL1147668, “New 2-alkylidene 1alpha,25-dihydroxy-19-norvitamin D3 analogues of high intestinal activity: synthesis and biological evaluation of 2-(3'-alkoxypropylidene) and 2-(3'-hydroxypropylidene) derivatives” (J Med Chem, 2006).
